Eight compounds from ChEMBL document CHEMBL1148609, “Orally active purine-based inhibitors of the heat shock protein 90” (J Med Chem, 2006) can be followed below.

Calls of active or inactive are those of the source. The rule behind the calls is not given here.

Broadly, the AUC is concentration integrated over time. Higher therefore signals high exposure. What is called Tmax is the time from dosing to the highest level. What is called half-life is the time in which the quantity being followed falls by half. The low end stands for fast loss, the high end for slow loss. A word on the IC50: it is the point on the concentration scale where inhibition reaches its midpoint. Higher therefore signals weaker potency in that assay. In general, clearance refers to the volume of plasma or blood freed of the substance per unit of time. Usually bioavailability stands for dose-corrected exposure relative to a reference, in per cent. Read a high bioavailability as good availability. Usually Cmax stands for the highest concentration seen after dosing.

Data set [1] in a line: (§1) AUC in BALB/c mice at 100 mg/kg, po. In kind it is ADME, organism-based, Plasma. Details: dose 100 mg/kg, route oral. To be noted: BALB/c, mouse, plasma. In a few lines:
(§2)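 Balb/C mice, three dosed orally by gavage (5-20 mL/kg) and three intravenously; H3PO4 salts formulated as a phosphatidylcholine/water dispersion. Six blood samples collected, the last 4 h postdose. Plasma levels measured by HPLC (detection limit 0.5 µg/mL).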

For data set [2], the system named is Mus musculus. Nature of the data set: Degradation of pAKT in murine N87 xenograft model at (2*200 mg/kg/day), po. The format is functional, organism-based. A digest of the protocol: (§3)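 Mice bearing N87 gastric tumor xenografts (high HER-2) given the H3PO4 salt orally at 2 × 200 or 2 × 100 mg/kg/day for 3 days. Reference arm received 17-AAG ip at 90 mg/kg once daily. Animals sacrificed 24 h after the last dose and client proteins in tumor lysates assessed by Western blot.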

A short description of data set [3]: Tmax in BALB/c mice at 100 mg/kg, po. The format is ADME, organism-based. More on the design: dose 100 mg/kg, route oral. To be noted: mouse, in vivo. In a few lines:
as §2

A short description of data set [4]: Half life in BALB/c mice at 10 mg/kg, iv. Details: dose 10 mg/kg, route intravenous. To be noted: mouse, in vivo. The format is ADME, organism-based. In a few lines: as §2
The test system of data set [5] is Mus musculus. Nature of the data set: Degradation of PI3K in murine N87 xenograft model at (2*200 mg/kg/day), po. The format is functional, organism-based. A digest of the protocol: as §3
Data set [6] deals with MCF7. In words: Growth inhibition in breast cancer MCF7 cell line by MTS assay. The format is functional, cell-based. To be noted: Homo sapiens. In a few lines:
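MCF-7 breast cancer cells exposed to compound for 5 days, then MTS added and formazan read at 490 nm. […] Values are the mean of at least three independent observations.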

Data set [7] concerns Mus musculus. Nature of the data set: Upregulation of Hsp70 in murine N87 xenograft model at (2*200 mg/kg/day), po. The format is functional, organism-based.
Data set [8] deals with Mus musculus. Nature of the data set: Degradation of HER2 in murine N87 xenograft model at (2*200 mg/kg/day), po. The format is functional, organism-based. A digest of the protocol:
as §3

The subject of data set [9] is Mus musculus. In words: Degradation of pRaf in murine N87 xenograft model at (2*200 mg/kg/day), po. In kind it is functional, organism-based. In a few lines:
as §3

Data set [10] is described as follows: Clearance in BALB/c mice at 10 mg/kg, iv. More on the design: dose 10 mg/kg, route intravenous. The format is ADME, organism-based. To be noted: mouse, in vivo. In a few lines:
as §2

Data set [11] concerns Mus musculus. In words: Degradation of pHER2 in murine N87 xenograft model at (2*200 mg/kg/day), po. In kind it is functional, organism-based. In a few lines: as §3
A short description of data set [12]: (§4) Bioavailability in BALB/c mice at 100 mg/kg, po. The format is ADME, organism-based. The settings on record: BALB/c, mouse, in vivo. In a few lines:
as §2

Data set [13] is described as follows: Cmax in BALB/c mice at 100 mg/kg, po. In kind it is ADME, organism-based. More on the design: dose 100 mg/kg, route oral. The settings on record: mouse, in vivo. A digest of the protocol: as §2
Data set [14] in a line: Half life in BALB/c mice at 100 mg/kg, po. More on the design: dose 100 mg/kg, route oral. To be noted: mouse, in vivo. The format is ADME, organism-based. In a few lines:
as §2

Data set [15] is described as follows: Volume of distribution in BALB/c mice at 10 mg/kg, iv. The format is ADME, organism-based. Details: dose 10 mg/kg, route intravenous. To be noted: mouse, in vivo, read-out: Vdss. A digest of the protocol:
as §2

The test system of data set [16] is Mus musculus. In words: Tumor growth inhibition in murine xenograft model using N87 stomach cancer cell line at 200 mg/kg/day, po. The settings on record: NCI-N87. The format is functional, organism-based. A digest of the protocol:
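Female nu/nu athymic mice, 6-8 weeks old, implanted sc in the flank with N87 tumor fragments (~2 mm³) or 5 × 10⁶ cells. Established tumors of 50-200 mm³ used, n = 6-10 per group. H3PO4 salt given orally at 1 × 200 or 2 × 100 mg/kg/day, 5 days/week; vehicle-dosed controls. Caliper volumes (l × w²)/2 taken twice weekly.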

Data set [17] concerns Mus musculus. Nature of the data set: Degradation of pRaf in A549 tumor xenograft at 200 mg/kg, po. The format is functional, organism-based. More on the design: dose 200 mg/kg. A digest of the protocol: (§5)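 Female nu/nu athymic mice (6-8 weeks old) carrying subcutaneous A549 lung cancer xenografts received a single oral gavage dose of the H₃PO₄ salt (200 mg/kg), formulated as a phosphatidylcholine/water dispersion. Mice were sacrificed at 6, 24 or 48 h, and tumors were harvested. HER-2, pHER-2, pAKT, pRaf and Hsp70 levels were assessed by Western blot.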

The test system of data set [18] is Mus musculus. Nature of the data set: Upregulation of Hsp70 in A549 tumor xenograft at 200 mg/kg, po. In kind it is functional, organism-based. Details: dose 200 mg/kg. In a few lines:
as §5

For data set [19], the system named is Mus musculus. Nature of the data set: Degradation of HER2 in A549 tumor xenograft at 200 mg/kg, po. In kind it is functional, organism-based. More on the design: dose 200 mg/kg. In a few lines:
as §5

In data set [20] the test system is A549. In words: Degradation of pHER2 in A549 tumor xenograft at 200 mg/kg, po. The format is functional, organism-based. More on the design: dose 200 mg/kg. The settings on record: Mus musculus. In a few lines:
as §5

The target in data set [21] is Heat shock protein HSP 90-alpha (Homo sapiens) (UniProt P07900). Nature of the data set: Hsp90 inhibition measured as HER-2 degradation in MCF-7 cells.
Data set [22] concerns Mus musculus. Nature of the data set: Degradation of pAKT in A549 tumor xenograft at 200 mg/kg, po. In kind it is functional, organism-based. Details: dose 200 mg/kg. In a few lines: as §5
Data set [23] concerns Mus musculus. The data set is described as §1. In kind it is ADME, organism-based, Plasma. The settings on record: in vivo. More on the design: dose 100 mg/kg, route oral. In a few lines: as §2
Data set [24] deals with Mus musculus. The description is as §4. The format is ADME, organism-based. The settings on record: in vivo. A digest of the protocol:
as §2

For the compound `COc1ccc(I)c(Sc2nc3c(N)ncnc3n2CCCNC(C)C)c1`, in data set [1], the AUC is 7500 ng·h/mL. Further, the outcome in data set [2], in data set [7], in [8], in [9], in data set [11] and in data set [16] was Active. The Tmax in [3] is 0.5 h. For the same compound, the values for the half-life in data set [4] and in data set [14] were 4.2 h and 1.5 h, respectively. Besides, in data set [5], the outcome was inactive. The same compound showed an IC50 in [6] of 600 nM. The same compound registered a clearance in data set [10] of 62 mL/min/kg. Also, in [12], the bioavailability came to 55%. Moreover, the Cmax in data set [13] stood at 4700 ng/mL. In [15], the Vd was found to be 22 L/kg.

`C#CCCCn1c(Sc2cc(OC)c(OC)c(OC)c2Cl)nc2c(N)nc(F)nc21` displayed a half-inhibitory concentration (IC50) in data set [6] of 1200 nM.

As for `COc1ccc(I)c(Sc2nc3c(N)ncnc3n2CCNCC(C)C)c1`, the outcome in data set [17], in data set [18], in [19], in data set [20] and in [22] was Active. The IC50 is 200 nM in [6] and 100 nM in data set [21].

For `CCC(C)NCCCn1c(Sc2cc(OC)ccc2I)nc2c(N)ncnc21` (stereo not drawn), in [23], the AUC turned out to be 380 µg·min/mL. Moreover, the Tmax in data set [3] was 0.5 h. Moreover, the half-life in [4] is 1.3 h; in [14], 0.7 h. The same compound showed an IC50 in data set [6] of 200 nM. This compound came in with a F in data set [24] of 28%. The compound further showed a peak concentration (Cmax) in data set [13] of 4800 ng/mL. Besides, the Vd in [15] came out at 3.4 L/kg. The result in [16] was Active.

In turn, `COc1ccc(I)c(Sc2nc3c(N)ncnc3n2CCCNC(C)(C)C)c1` returned an IC50 in [6] of 200 nM.

In the case of `C#CCCCn1c(Sc2cc(OC)ccc2I)nc2c(N)ncnc21`, the IC50 in [6] stood at 700 nM.

`CCC(CC)NCCCn1c(Sc2cc(OC)ccc2I)nc2c(N)ncnc21` returned an IC50 in data set [6] of 200 nM.

`COc1ccc(I)c(Sc2nc3c(N)ncnc3n2CCNCC(C)(C)C)c1` returned an IC50 in [6] of 500 nM. In addition, the result in [16] was Active.
